Results: ChEMBL document CHEMBL1926565, “Synthesis, antiproliferative activities and telomerase inhibition evaluation of novel asymmetrical 1,2-disubstituted amidoanthraquinone derivatives” (Eur J Med Chem, 2012)
Activity calls are given as the source filed them. No cut-off for these calls is given here.

Columns and labels:
[1] = tested on: PC-3; test: Cytotoxicity against human PC3 cells after 48 hrs by SRB assay; type: functional, cell-based; conditions: PC-3, 48 h
Summary of the method: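 PC-3 cells grown in RPMI1640 with 10% FBS at 37 °C, 5% CO₂. Seeded in medium with 5% FBS; after 24 h, one plate fixed with 10% TCA as T₀. Compound or 0.1% DMSO vehicle added for 48 h, then TCA fixation and 0.4% SRB in 1% acetic acid. Dye solubilized in 10 mM Trizma base, absorbance read at 515 nm. IC50 is the concentration giving 50% reduction of the protein gain in controls.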

[2] = tested on: HCT-15; test: Cytotoxicity against human HCT15 cells assessed as cellular growth at 10 uM; type: functional
Summary of the method: (§1)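 Single-dose screen run by the NCI across its 60-human-tumour-cell-line panel; growth recorded for each cell line.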

[3] = tested on: BT-549; test: Cytotoxicity against human BT549 cells assessed as cellular growth at 10 uM; type: functional; summary of the method: as §1
[4] = tested on: PC-3; test: Cytotoxicity against human PC3 cells assessed as cellular growth at 10 uM; type: functional; summary of the method: as §1
[5] = tested on: UACC-257; test: Cytotoxicity against human UACC257 cells assessed as cellular growth at 10 uM; type: functional
[6] = tested on: LOX IMVI; test: Cytotoxicity against human LOXIMVI cells assessed as cellular growth at 10 uM; type: functional; summary of the method: as §1
[7] = tested on: HCC 2998; test: Cytotoxicity against human HCC2998 cells assessed as cellular growth at 10 uM; type: functional; summary of the method: as §1
[8] = tested on: CCRF-CEM; test: Cytotoxicity against human CCRF-CEM cells assessed as cellular growth at 10 uM; type: functional; summary of the method: as §1
[9] = tested on: OVCAR-5; test: Cytotoxicity against human OVCAR5 cells assessed as cellular growth at 10 uM; type: functional; summary of the method: as §1
[10] = tested on: KM12; test: Cytotoxicity against human KM12 cells assessed as cellular growth at 10 uM; type: functional; summary of the method: as §1
[11] = tested on: HOP-62; test: Cytotoxicity against human HOP62 cells assessed as cellular growth at 10 uM; type: functional; summary of the method: as §1
[12] = tested on: A498; test: Cytotoxicity against human A498 cells assessed as cellular growth at 10 uM; type: functional; summary of the method: as §1
[13] = tested on: CAKI-1; test: Cytotoxicity against human Caki1 cells assessed as cellular growth at 10 uM; type: functional; summary of the method: as §1
[14] = tested on: SNB-75; test: Cytotoxicity against human SNB75 cells assessed as cellular growth at 10 uM; type: functional
[15] = tested on: 786-0; test: Cytotoxicity against human 786-0 cells assessed as cellular growth at 10 uM; type: functional; summary of the method: as §1
[16] = tested on: U-251; test: Cytotoxicity against human U251 cells assessed as cellular growth at 10 uM; type: functional
[17] = biological target: Telomerase reverse transcriptase (Homo sapiens) (UniProt O14746); test: Residual activity of human TERT in H1299 cells at 100 uM after 24 hrs by SEAP reporter gene assay
[18] = tested on: NCI/ADR-RES; test: Cytotoxicity against human NCI/ADR-RES cells assessed as cellular growth at 10 uM; type: functional; summary of the method: as §1
[19] = tested on: NCI-H460; test: Cytotoxicity against human NCI-H460 cells assessed as cellular growth at 10 uM; type: functional; summary of the method: as §1
[20] = tested on: SK-OV-3; test: Cytotoxicity against human SKOV3 cells assessed as cellular growth at 10 uM; type: functional
[21] = tested on: M14; test: Cytotoxicity against human M14 cells assessed as cellular growth at 10 uM; type: functional; summary of the method: as §1
[22] = tested on: NCI-H23; test: Cytotoxicity against human NCI-H23 cells assessed as cellular growth at 10 uM; type: functional; summary of the method: as §1
[23] = tested on: OVCAR-3; test: Cytotoxicity against human OVCAR3 cells assessed as cellular growth at 10 uM; type: functional; summary of the method: as §1
[24] = tested on: SK-MEL-5; test: Cytotoxicity against human SK-MEL-5 cells assessed as cellular growth at 10 uM; type: functional
[25] = tested on: NCI-H226; test: Cytotoxicity against human NCI-H226 cells assessed as cellular growth at 10 uM; type: functional; summary of the method: as §1
[26] = tested on: IGROV-1; test: Cytotoxicity against human IGROV1 cells assessed as cellular growth at 10 uM; type: functional; summary of the method: as §1
[27] = tested on: SNB-19; test: Cytotoxicity against human SNB19 cells assessed as cellular growth at 10 uM; type: functional
[28] = tested on: MOLT-4; test: Cytotoxicity against human MOLT4 cells assessed as cellular growth at 10 uM; type: functional; summary of the method: as §1
[29] = tested on: Malme-3M; test: Cytotoxicity against human MALME-3M cells assessed as cellular growth at 10 uM; type: functional; summary of the method: as §1
[30] = biological target: Telomerase reverse transcriptase (Homo sapiens) (UniProt O14746); test: Inhibition of telomerase activity in human H1299 cell free extract at 10 uM by modified TRAP assay
Summary of the method: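 TRAP assay using total cell lysate from H1299 lung cancer cells as the telomerase source, with protein measured against BSA standards. Compounds tested at 10 µM. Controls were lysate without inhibitor (positive) and RNase A-treated extract without inhibitor (negative).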

[31] = Cytotoxicity against human Hs 578T cells assessed as cellular growth at 10 uM; type: functional; summary of the method: as §1
[32] = tested on: NCI-H322M; test: Cytotoxicity against human NCI-H322M cells assessed as cellular growth at 10 uM; type: functional; summary of the method: as §1
[33] = biological target: Telomerase reverse transcriptase (Homo sapiens) (UniProt O14746); test: Residual activity of human TERT in H1299 cells at 1 uM after 24 hrs by SEAP reporter gene assay
[34] = tested on: SF-268; test: Cytotoxicity against human SF268 cells assessed as cellular growth at 10 uM; type: functional; summary of the method: as §1
[35] = tested on: HCT-116; test: Cytotoxicity against human HCT116 cells assessed as cellular growth at 10 uM; type: functional; summary of the method: as §1
[36] = biological target: Telomerase reverse transcriptase (Homo sapiens) (UniProt O14746); test: Residual activity of human TERT in H1299 cells at 10 uM after 24 hrs by SEAP reporter gene assay
[37] = tested on: MDA-MB-231; test: Cytotoxicity against human MDA-MB-231 cells assessed as cellular growth at 10 uM; type: functional; summary of the method: as §1
[38] = Growth of human H1299 cells at 100 uM 48 hrs by MTT assay; conditions: NCI-H1299, 48 h
[39] = tested on: SN12C; test: Cytotoxicity against human SN12C cells assessed as cellular growth at 10 uM; type: functional
[40] = tested on: SF-539; test: Cytotoxicity against human SF539 cells assessed as cellular growth at 10 uM; type: functional; summary of the method: as §1
[41] = tested on: EKVX; test: Cytotoxicity against human EKVX cells assessed as cellular growth at 10 uM; type: functional; summary of the method: as §1
[42] = tested on: RXF 393; test: Cytotoxicity against human RXF393 cells assessed as cellular growth at 10 uM; type: functional; summary of the method: as §1
[43] = tested on: OVCAR-4; test: Cytotoxicity against human OVCAR4 cells assessed as cellular growth at 10 uM; type: functional; summary of the method: as §1
[44] = tested on: HL-60(TB); test: Cytotoxicity against human HL-60(TB) cells assessed as cellular growth at 10 uM; type: functional; summary of the method: as §1
[45] = tested on: COLO 205; test: Cytotoxicity against human COLO205 cells assessed as cellular growth at 10 uM; type: functional; summary of the method: as §1
[46] = tested on: ACHN; test: Cytotoxicity against human ACHN cells assessed as cellular growth at 10 uM; type: functional; summary of the method: as §1
[47] = Growth of human H1299 cells at 1 uM after 48 hrs by MTT assay; conditions: NCI-H1299, 48 h
[48] = tested on: SR; test: Cytotoxicity against human SR cells assessed as cellular growth at 10 uM; type: functional

Sequence of Telomerase reverse transcriptase (Homo sapiens) (O14746 whole entry): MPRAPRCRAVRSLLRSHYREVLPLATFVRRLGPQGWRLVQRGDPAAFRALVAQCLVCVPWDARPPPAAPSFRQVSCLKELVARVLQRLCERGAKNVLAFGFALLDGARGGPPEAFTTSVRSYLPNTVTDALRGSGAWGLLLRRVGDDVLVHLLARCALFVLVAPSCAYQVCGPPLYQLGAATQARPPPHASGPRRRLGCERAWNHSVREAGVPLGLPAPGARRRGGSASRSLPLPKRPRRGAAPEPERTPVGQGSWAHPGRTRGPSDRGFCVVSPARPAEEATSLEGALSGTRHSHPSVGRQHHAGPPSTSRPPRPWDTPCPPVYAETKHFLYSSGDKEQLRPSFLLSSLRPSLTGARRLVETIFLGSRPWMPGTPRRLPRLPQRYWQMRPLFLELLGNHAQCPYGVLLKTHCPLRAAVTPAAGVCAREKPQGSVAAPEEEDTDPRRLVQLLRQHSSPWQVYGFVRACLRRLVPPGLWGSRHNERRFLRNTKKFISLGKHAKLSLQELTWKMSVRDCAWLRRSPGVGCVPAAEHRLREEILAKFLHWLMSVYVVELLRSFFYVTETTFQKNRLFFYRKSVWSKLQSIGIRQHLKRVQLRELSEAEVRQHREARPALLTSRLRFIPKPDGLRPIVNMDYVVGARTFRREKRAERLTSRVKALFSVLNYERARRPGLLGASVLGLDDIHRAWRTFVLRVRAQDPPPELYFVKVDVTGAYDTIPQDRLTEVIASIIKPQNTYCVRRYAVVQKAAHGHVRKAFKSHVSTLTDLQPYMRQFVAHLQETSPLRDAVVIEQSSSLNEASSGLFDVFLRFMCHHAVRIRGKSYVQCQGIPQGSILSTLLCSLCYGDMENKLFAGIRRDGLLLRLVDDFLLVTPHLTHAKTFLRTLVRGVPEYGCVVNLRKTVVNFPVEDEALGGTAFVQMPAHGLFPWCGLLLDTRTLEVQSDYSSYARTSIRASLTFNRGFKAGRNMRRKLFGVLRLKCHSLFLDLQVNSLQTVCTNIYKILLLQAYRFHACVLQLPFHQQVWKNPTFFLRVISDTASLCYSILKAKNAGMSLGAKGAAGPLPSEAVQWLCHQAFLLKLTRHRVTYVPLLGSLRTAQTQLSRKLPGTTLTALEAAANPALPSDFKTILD

Structure (SMILES): Cc1ccc(C(=O)Nc2c(NC(=O)CN3CCCC3)ccc3c2C(=O)c2ccccc2C3=O)cc1
- IC50 [1]: 17.6 µM
- Activity [2]: 73.22%
- Activity [3]: 81.58%
- Activity [4]: 75%
- Activity [5]: 92.83%
- Activity [6]: 80.62%
- Activity [7]: 84.6%
- Activity [8]: 39.61%
- Activity [9]: 102.31%
- Activity [10]: 51.05%
- Activity [11]: 113.43%
- Activity [12]: 68.12%
- Activity [13]: 55.64%
- Activity [14]: 66.03%
- Activity [15]: 65.15%
- Activity [16]: 82.17%
- residual activity [17]: 3%
- Activity [18]: 50.86%
- Activity [19]: 61.05%
- Activity [20]: 82.13%
- Activity [21]: 88.01%
- Activity [22]: 73.29%
- Activity [23]: 77.82%
- Activity [24]: 61.74%
- Activity [25]: 90.22%
- Activity [26]: 106.07%
- Activity [27]: 108.22%
- Activity [28]: 48.2%
- Activity [29]: 82.24%
- inhibition [30]: inactive
- Activity [31]: 69.39%
- Activity [32]: 82.5%
- residual activity [33]: 81%
- Activity [34]: 86.17%
- Activity [35]: 58.46%
- residual activity [36]: 59%
- Activity [37]: 73.34%
- growth, % of control at 100 µM [38]: 5%
- Activity [39]: 74.82%
- Activity [40]: 81.29%
- Activity [41]: 65.93%
- Activity [42]: 63.8%
- Activity [43]: 47.06%
- Activity [44]: 96.11%
- Activity [45]: 65.6%
- Activity [46]: 82.23%
- growth, % of control at 1 µM [47]: 88%

Structure (SMILES): Cc1ccc(C(=O)Nc2c(NC(=O)CCl)ccc3c2C(=O)c2ccccc2C3=O)cc1
- IC50 [1]: 3.87 µM
- Activity [2]: -50.22%
- Activity [3]: 28.19%
- Activity [4]: 6.81%
- Activity [6]: -57.05%
- Activity [9]: 109.55%
- Activity [10]: -19.53%
- Activity [11]: -28.62%
- Activity [12]: 123.78%
- Activity [14]: 6.31%
- Activity [15]: 11.3%
- Activity [16]: -44.02%
- residual activity [17]: 0%
- Activity [18]: 72.17%
- Activity [19]: 95.65%
- Activity [20]: 106.24%
- Activity [21]: -22.68%
- Activity [22]: -85.89%
- Activity [23]: -92.86%
- Activity [24]: -98.72%
- Activity [25]: -25.3%
- Activity [26]: 51.41%
- Activity [27]: 88.4%
- Activity [28]: -23.17%
- Activity [29]: -22.41%
- inhibition [30]: inactive
- Activity [32]: 95.05%
- Activity [48]: -19.84%
- residual activity [33]: 109%
- Activity [34]: 14.63%
- Activity [35]: -54.27%
- residual activity [36]: 0%
- Activity [37]: 24.67%
- growth, % of control at 100 µM [38]: 0%
- Activity [39]: -81.02%
- Activity [40]: -31.42%
- Activity [41]: 88.22%
- Activity [43]: 34.52%
- Activity [44]: -46.88%
- Activity [45]: -53.43%
- Activity [46]: 21.92%
- growth, % of control at 1 µM [47]: 103%

Structure (SMILES): Cc1ccc(C(=O)Nc2ccc3c(c2NC(=O)c2ccc(C)cc2)C(=O)c2ccccc2C3=O)cc1
- IC50 [1]: 3.16 µM
- Activity [2]: 102.44%
- Activity [3]: 95.39%
- Activity [4]: 82.91%
- Activity [5]: 98.46%
- Activity [6]: 84.41%
- Activity [7]: 84.68%
- Activity [8]: 79.02%
- Activity [9]: 110.18%
- Activity [10]: 94.21%
- Activity [11]: 105.23%
- Activity [12]: 124.08%
- Activity [13]: 94.89%
- Activity [14]: 102.26%
- Activity [15]: 116.17%
- Activity [16]: 91.73%
- residual activity [17]: 30%
- Activity [19]: 88.62%
- Activity [20]: 109.62%
- Activity [21]: 91.57%
- Activity [22]: 90.57%
- Activity [23]: 97.9%
- Activity [24]: 94.04%
- Activity [25]: 91.14%
- Activity [26]: 78.71%
- Activity [27]: 103.91%
- Activity [28]: 89.63%
- Activity [29]: 127.16%
- inhibition [30]: inactive
- Activity [31]: 105.96%
- Activity [32]: 97.74%
- Activity [48]: 87.69%
- residual activity [33]: 108%
- Activity [34]: 98.91%
- Activity [35]: 78.55%
- residual activity [36]: 97%
- Activity [37]: 93.29%
- growth, % of control at 100 µM [38]: 62%
- Activity [39]: 98.59%
- Activity [40]: 97.26%
- Activity [42]: 88.25%
- Activity [43]: 104.32%
- Activity [44]: 73.11%
- Activity [45]: 108.57%
- Activity [46]: 112.43%
- growth, % of control at 1 µM [47]: 100%
